Measurements reported in ChEMBL document CHEMBL3407479, “Structure-activity relationship for the oxadiazole class of antibiotics” (J Med Chem, 2015).
Converted amounts (≈) assume the structure as drawn.

Columns and labels:
[1] = system: Staphylococcus aureus; assay: Antibacterial activity against mecA-positive, methicillin/oxacillin/tetracycline-resistant and vancomycin/linezolid susceptible Staphylococcus aureus COL after 16 to 20 hrs by broth microdilution method; assay type: functional
[2] = system: Streptococcus oralis; assay: Antibacterial activity against Streptococcus oralis ATCC 9811 after 16 to 20 hrs by broth microdilution method; assay type: functional
[3] = system: Enterococcus faecalis; assay: Antibacterial activity against Enterococcus faecalis ATCC 29212 after 16 to 20 hrs by broth microdilution method; assay type: functional
[4] = system: Enterococcus faecium; assay: Antibacterial activity against Enterococcus faecium NCTC 7171 after 16 to 20 hrs by broth microdilution method; assay type: functional
[5] = system: Staphylococcus aureus; assay: Antibacterial activity against mecA-positive, methicillin/oxacillin/tetracycline-resistant and vancomycin/linezolid susceptible Staphylococcus aureus ATCC 27660 after 16 to 20 hrs by broth microdilution method; assay type: functional
[6] = system: Enterococcus faecalis; assay: Antibacterial activity against vancomycin-susceptible Enterococcus faecalis 201 clinical isolate after 16 to 20 hrs by broth microdilution method; assay type: functional
[7] = system: Staphylococcus aureus; assay: Antibacterial activity against vancomycin/methicillin-resistant Staphylococcus aureus VRS2 clinical isolate after 16 to 20 hrs by broth microdilution method; assay type: functional
[8] = Plasma protein binding in human at 10 uM after 6 hrs by equilibrium dialysis assay; assay type: ADME, cell-free
[9] = system: Enterococcus faecalis; assay: Antibacterial activity against vancomycin-resistant Enterococcus faecalis 99 clinical isolate after 16 to 20 hrs by broth microdilution method; assay type: functional
[10] = system: Staphylococcus epidermidis; assay: Antibacterial activity against Staphylococcus epidermidis ATCC 35547 after 16 to 20 hrs by broth microdilution method; assay type: functional
[11] = system: Streptococcus pyogenes; assay: Antibacterial activity against Streptococcus pyogenes ATCC 49399 after 16 to 20 hrs by broth microdilution method; assay type: functional
[12] = system: Staphylococcus aureus; assay: Antibacterial activity against mecA-positive, ciprofloxacin/gentamicin/oxacillin/penicillin/linezolid-resistant Staphylococcus aureus NRS120 after 16 to 20 hrs by broth microdilution method; assay type: functional
[13] = system: Staphylococcus haemolyticus; assay: Antibacterial activity against Staphylococcus haemolyticus ATCC 29970 after 16 to 20 hrs by broth microdilution method; assay type: functional
[14] = system: HepG2; assay: Cytotoxicity against human HepG2 cells assessed as cell viability after 16 hrs by XTT assay; assay type: cell-based; conditions: HepG2, 16 h
Procedure, shortened: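 HepG2 cells were run in triplicate in an XTT viability assay. IC50 was derived from the concentration–response data.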

[15] = system: Staphylococcus aureus; assay: Antibacterial activity against vancomycin/methicillin-resistant Staphylococcus aureus VRS1 clinical isolate after 16 to 20 hrs by broth microdilution method; assay type: functional
[16] = system: Enterococcus faecium; assay: Antibacterial activity against vancomycin-susceptible Enterococcus faecium 119-39A clinical isolate after 16 to 20 hrs by broth microdilution method; assay type: functional
[17] = system: Bacillus cereus; assay: Antibacterial activity against Bacillus cereus ATCC 13061 after 16 to 20 hrs by broth microdilution method; assay type: functional
[18] = system: Bacillus licheniformis; assay: Antibacterial activity against Bacillus licheniformis ATCC 12759 after 16 to 20 hrs by broth microdilution method; assay type: functional
[19] = system: Enterococcus faecium; assay: Antibacterial activity against vancomycin-resistant Enterococcus faecium 106 clinical isolate after 16 to 20 hrs by broth microdilution method
[20] = Plasma protein binding in human by equilibrium dialysis assay
[21] = system: Staphylococcus aureus; assay: Antibacterial activity against mecA-positive, ciprofloxacin/gentamicin/oxacillin/penicillin/linezolid-resistant Staphylococcus aureus NRS119 after 16 to 20 hrs by broth microdilution method; assay type: functional
[22] = AUC (0 to 8 hrs) in ICR mouse at 50 mg/kg, iv; assay type: ADME, organism-based; design: time < 8 hr, dose 50 mg/kg, route intravenous; conditions: plasma
[23] = system: Staphylococcus aureus; assay: Antibacterial activity against methicillin-sensitive Staphylococcus aureus ATCC 29213 after 16 to 20 hrs by broth microdilution method; assay type: functional
[24] = system: Staphylococcus aureus; assay: Antibacterial activity against methicillin-resistant Staphylococcus aureus ATCC 27660 in po dosed ICR mouse peritonitis infection model assessed as survival rate administered at 1 hr post infection; assay type: functional; conditions: ATCC 27660, po
Procedure, shortened: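 Female ICR mice, 6–8 weeks, given 0.5 mL ip of S. aureus (final 5×10^7 cfu/mL in 5% mucin). Six mice per dose level; a single oral dose at 1 h post-infection.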

| Compound | MIC [1] [µg/mL] | MIC [2] [µg/mL] | MIC [3] [µg/mL] | MIC [4] [µg/mL] | PPB [8] [%] | MIC [10] [µg/mL] | MIC [11] [µg/mL] | MIC [12] [µg/mL] | MIC [13] [µg/mL] | IC50 [14] [µg/mL] | MIC [15] [µg/mL] | MIC [16] [µg/mL] | MIC [17] [µg/mL] | MIC [18] [µg/mL] | MIC [19] [µg/mL] | MIC [21] [µg/mL] | MIC [23] [µg/mL] | further results |
| --- | --- | --- | --- | --- | --- | --- | --- | --- | --- | --- | --- | --- | --- | --- | --- | --- | --- | --- |
| FC(F)(F)c1ccc(Oc2ccc(-c3noc(-c4n[nH]cc4Cl)n3)cc2)cc1 | > 128 | > 128 | > 128 | 16 (≈ 39.3 µM) | 97.8 | > 128 | > 128 | 64 (≈ 157 µM) | > 128 | 24.1 (≈ 59.3 µM) | 1 (≈ 2.46 µM) | > 128 | > 128 | > 128 | > 128 |  |  | MIC [5]: 2 µg/mL (≈ 4.92 µM); MIC [6]: > 128 µg/mL; MIC [7]: 0.5 µg/mL (≈ 1.23 µM); MIC [9]: > 128 µg/mL |
| CCCCCCCCCC(=O)N[C@@H](Cc1c[nH]c2ccccc12)C(=O)N[C@H](CC(N)=O)C(=O)N[C@@H](CC(=O)O)C(=O)N[C@@H]1C(=O)NCC(=O)N[C@@H](CCCN)C(=O)N[C@@H](CC(=O)O)C(=O)N[C@H](C)C(=O)N[C@@H](CC(=O)O)C(=O)NCC(=O)N[C@H](CO)C(=O)N[C@@H]([C@H](C)CC(=O)O)C(=O)N[C@@H](CC(=O)c2ccccc2N)C(=O)O[C@@H]1C |  |  |  |  |  |  |  |  |  |  |  |  |  |  |  |  |  | fraction unbound [20]: < 0.09 |
| Oc1ccc(-c2nc(-c3ccc(Oc4ccc(C(F)(F)F)cc4)cc3)no2)cc1 | 2 (≈ 5.02 µM) | 32 (≈ 80.3 µM) | 2 (≈ 5.02 µM) | 2 (≈ 5.02 µM) | 99.9 | 2 (≈ 5.02 µM) | 32 (≈ 80.3 µM) | 2 (≈ 5.02 µM) | 2 (≈ 5.02 µM) | 25.8 (≈ 64.8 µM) | 2 (≈ 5.02 µM) | 1 (≈ 2.51 µM) | 2 (≈ 5.02 µM) | 2 (≈ 5.02 µM) | 2 (≈ 5.02 µM) | 2 (≈ 5.02 µM) | 1 (≈ 2.51 µM) | MIC [5]: 2 µg/mL (≈ 5.02 µM); MIC [6]: 2 µg/mL (≈ 5.02 µM); MIC [7]: 2 µg/mL (≈ 5.02 µM); MIC [9]: 2 µg/mL (≈ 5.02 µM); AUC(0-t) at 8 h [22]: 44200 ng·h/mL |
| CO[C@H]1/C=C/O[C@@]2(C)Oc3c(C)c(O)c4c(O)c(c(/C=N/N5CCN(C)CC5)c(O)c4c3C2=O)NC(=O)/C(C)=C\C=C\[C@H](C)[C@H](O)[C@@H](C)[C@@H](O)[C@@H](C)[C@H](OC(C)=O)[C@@H]1C [RIFAMPIN] |  |  |  |  |  |  |  |  |  |  |  |  |  |  |  |  |  | fraction unbound [20]: < 0.09 |
| Fc1ccc(Oc2ccc(-c3noc(-c4n[nH]cc4Cl)n3)cc2)cc1 | > 128 | > 128 | > 128 | 32 (≈ 89.7 µM) | 94.5 | > 128 | > 128 | 64 (≈ 179 µM) | > 128 | 18.2 (≈ 51 µM) | 1 (≈ 2.8 µM) | > 128 | > 128 | > 128 | > 128 | 2 (≈ 5.61 µM) | 1 (≈ 2.8 µM) | MIC [6]: > 128 µg/mL; MIC [9]: > 128 µg/mL |
| C#Cc1c[nH]nc1-c1nc(-c2ccc(Oc3ccc(C(F)(F)F)cc3)cc2)no1 | > 128 | > 128 | > 128 | > 128 | 96.4 | > 128 | > 128 | > 128 | > 128 | 9.8 (≈ 24.7 µM) | 1 (≈ 2.52 µM) | > 128 | > 128 | > 128 | > 128 | 32 (≈ 80.7 µM) | 0.25 (≈ 0.631 µM) | MIC [5]: 0.5 µg/mL (≈ 1.26 µM); MIC [6]: > 128 µg/mL; MIC [7]: 0.5 µg/mL (≈ 1.26 µM); MIC [9]: > 128 µg/mL |
| Cc1onc(-c2ccccc2)c1C(=O)N[C@@H]1C(=O)N2[C@@H]1SC(C)(C)[C@@H]2C(=O)O [OXACILLIN] |  |  |  |  |  |  |  |  |  |  |  |  |  |  |  |  |  | fraction unbound [20]: < 0.09 |
| CN[C@H](CC(C)C)C(=O)N[C@H]1C(=O)N[C@@H](CC(N)=O)C(=O)N[C@H]2C(=O)N[C@H]3C(=O)N[C@H](C(=O)N[C@H](C(=O)O)c4cc(O)cc(O)c4-c4cc3ccc4O)[C@H](O)c3ccc(c(Cl)c3)Oc3cc2cc(c3O[C@@H]2O[C@H](CO)[C@@H](O)[C@H](O)[C@H]2O[C@H]2C[C@](C)(N)[C@H](O)[C@H](C)O2)Oc2ccc(cc2Cl)[C@H]1O [VANCOMYCIN] |  |  | 2 (≈ 1.38 µM) |  |  | 16 (≈ 11 µM) | 0.6 (≈ 0.414 µM) |  |  |  |  |  |  |  | 256 (≈ 177 µM) |  |  |  |
| CC(C)Nc1c[nH]nc1-c1nc(-c2ccc(Oc3ccc(C(F)(F)F)cc3)cc2)no1 | > 128 | > 128 | > 128 | 32 (≈ 74.5 µM) | 91.6 | > 128 | > 128 | > 128 | > 128 | 3.9 (≈ 9.08 µM) | 1 (≈ 2.33 µM) | > 128 | > 128 | > 128 | > 128 | 2 (≈ 4.66 µM) | 0.5 (≈ 1.16 µM) | MIC [5]: 0.5 µg/mL (≈ 1.16 µM); MIC [6]: > 128 µg/mL; MIC [7]: 4 µg/mL (≈ 9.32 µM); MIC [9]: > 128 µg/mL |
| FC(F)(F)c1ccc(Oc2ccc(-c3noc(-c4c[nH]cn4)n3)cc2)cc1 | 32 (≈ 86 µM) | > 128 |  | 8 (≈ 21.5 µM) | 93.5 | 32 (≈ 86 µM) | 128 (≈ 344 µM) |  | 16 (≈ 43 µM) | 31.5 (≈ 84.6 µM) | 1 (≈ 2.69 µM) |  |  |  |  | 4 (≈ 10.7 µM) | 2 (≈ 5.37 µM) |  |
| CC(=O)NC[C@H]1CN(c2ccc(N3CCOCC3)c(F)c2)C(=O)O1 [LINEZOLID] |  | 1 (≈ 2.96 µM) |  | 2 (≈ 5.93 µM) |  | 1 (≈ 2.96 µM) | 1 (≈ 2.96 µM) | 32 (≈ 94.9 µM) | 2 (≈ 5.93 µM) |  |  | 2 (≈ 5.93 µM) | 1 (≈ 2.96 µM) | 1 (≈ 2.96 µM) | 1 (≈ 2.96 µM) | 32 (≈ 94.9 µM) |  | ED50 [24]: 2.8 mg/kg |
| Fc1ccc(Oc2ccc(-c3noc(-c4cc[nH]n4)n3)cc2)cc1 |  |  |  |  |  |  |  |  |  |  |  |  |  |  |  |  | ≥ 128 |  |
| c1ccc(Oc2ccc(-c3noc(-c4ccncc4)n3)cc2)cc1 |  |  |  |  |  |  |  |  |  |  |  |  |  |  |  |  | ≥ 128 |  |
| O=P(O)(O)c1ccc(-c2nc(-c3ccc(Oc4ccc(F)cc4)cc3)no2)cc1 |  |  |  |  |  |  |  |  |  |  |  |  |  |  |  |  | ≥ 128 |  |
| O=[N+]([O-])c1c[nH]nc1-c1nc(-c2ccc(Oc3ccc(C(F)(F)F)cc3)cc2)no1 |  |  |  |  |  |  |  |  |  |  |  |  |  |  |  |  | 2 (≈ 4.79 µM) |  |
| FC(F)(F)c1ccc(Oc2ccc(-c3noc(-c4n[nH]cc4NC4CCCC4)n3)cc2)cc1 |  |  |  |  |  |  |  |  |  |  |  |  |  |  |  |  | ≥ 128 |  |
| COc1ccc(-c2nc(-c3ccc(Oc4ccccc4)cc3)no2)cc1[N+](=O)[O-] |  |  |  |  |  |  |  |  |  |  |  |  |  |  |  |  | ≥ 128 |  |
| O=[N+]([O-])c1c[nH]c(-c2nc(-c3ccc(Oc4ccc(F)cc4)cc3)no2)c1 |  |  |  |  |  |  |  |  |  |  |  |  |  |  |  |  | ≥ 128 |  |
| FC(F)(F)c1ccc(Oc2ccc(-c3noc(-c4nc[nH]n4)n3)cc2)cc1 |  |  |  |  |  |  |  |  |  |  |  |  |  |  |  |  | ≥ 128 |  |
| O=[N+]([O-])c1cc(-c2nc(-c3ccc(Oc4ccc(F)cc4)cc3)no2)cnc1O |  |  |  |  |  |  |  |  |  |  |  |  |  |  |  |  | 8 (≈ 20.3 µM) |  |
